ChEMBL document CHEMBL1135791, “Lysergamides of isomeric 2,4-dimethylazetidines map the binding orientation of the diethylamide moiety in the potent hallucinogenic agent N,N-diethyllysergamide (LSD)” (J Med Chem, 2002)
Several values for one entry are separate records, joined by “and”; a condition that tells them apart may be missing. Identical values can stand only once.

Tests used:
[1] = target: T1, 5-hydroxytryptamine receptor 1A (Homo sapiens, UniProt P08908); assay: Binding affinity towards 5-hydroxytryptamine 1A receptor using [3H]8-OH-DPAT as radioligand
T1 sequence (P08908 whole entry): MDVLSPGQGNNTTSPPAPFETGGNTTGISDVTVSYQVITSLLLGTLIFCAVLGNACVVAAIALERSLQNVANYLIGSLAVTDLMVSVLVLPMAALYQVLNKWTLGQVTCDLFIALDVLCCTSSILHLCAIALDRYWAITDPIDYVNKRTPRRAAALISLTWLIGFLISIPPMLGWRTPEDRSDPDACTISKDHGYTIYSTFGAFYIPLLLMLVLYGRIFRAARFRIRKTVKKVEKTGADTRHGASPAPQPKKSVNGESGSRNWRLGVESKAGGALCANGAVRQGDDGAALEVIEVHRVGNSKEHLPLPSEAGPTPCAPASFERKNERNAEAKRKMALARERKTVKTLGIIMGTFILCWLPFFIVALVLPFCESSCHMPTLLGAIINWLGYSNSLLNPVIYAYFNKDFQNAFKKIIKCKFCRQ

[2] = target: 5-hydroxytryptamine receptor 1E (Homo sapiens, UniProt P28566); assay: Binding affinity towards 5-hydroxytryptamine 1E receptor
Sequence of 5-hydroxytryptamine receptor 1E (P28566 whole entry): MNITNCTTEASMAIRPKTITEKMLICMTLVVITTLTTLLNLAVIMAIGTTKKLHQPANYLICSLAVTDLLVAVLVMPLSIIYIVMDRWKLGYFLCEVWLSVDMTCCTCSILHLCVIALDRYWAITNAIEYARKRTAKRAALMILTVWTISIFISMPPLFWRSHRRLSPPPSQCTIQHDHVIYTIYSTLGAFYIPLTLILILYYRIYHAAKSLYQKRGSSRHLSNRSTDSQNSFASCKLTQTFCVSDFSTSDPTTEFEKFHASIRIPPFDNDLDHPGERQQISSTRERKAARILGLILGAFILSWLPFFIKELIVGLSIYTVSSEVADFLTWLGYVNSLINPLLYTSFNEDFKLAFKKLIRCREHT
Outline: (§1)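 Screening-panel competition binding. […] Each Ki was replicated 2–3 times and is reported as mean ± SEM from nonlinear fitting. Receptor source and radioligand are not given beyond an online protocol.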

[3] = target: T2, 5-hydroxytryptamine receptor 1D (Homo sapiens, UniProt P28221); assay: Binding affinities towards 5-hydroxytryptamine 1D receptor alpha; outline: as §1
T2 sequence (P28221 whole entry): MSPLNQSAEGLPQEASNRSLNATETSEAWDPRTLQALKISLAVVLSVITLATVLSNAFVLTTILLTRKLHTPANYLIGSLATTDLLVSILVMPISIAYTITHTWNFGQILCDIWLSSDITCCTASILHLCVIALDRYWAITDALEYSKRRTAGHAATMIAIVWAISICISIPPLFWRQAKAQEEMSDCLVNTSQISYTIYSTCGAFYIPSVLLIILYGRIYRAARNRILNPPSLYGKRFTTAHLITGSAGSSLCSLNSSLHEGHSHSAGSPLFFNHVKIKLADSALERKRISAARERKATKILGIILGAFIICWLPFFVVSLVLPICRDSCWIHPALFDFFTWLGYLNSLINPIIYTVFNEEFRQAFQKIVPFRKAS

[4] = target: T3, 5-hydroxytryptamine receptor 2B (Homo sapiens, UniProt P41595); assay: Binding affinities towards 5-hydroxytryptamine 2B receptor; outline: as §1
T3 sequence (P41595 whole entry): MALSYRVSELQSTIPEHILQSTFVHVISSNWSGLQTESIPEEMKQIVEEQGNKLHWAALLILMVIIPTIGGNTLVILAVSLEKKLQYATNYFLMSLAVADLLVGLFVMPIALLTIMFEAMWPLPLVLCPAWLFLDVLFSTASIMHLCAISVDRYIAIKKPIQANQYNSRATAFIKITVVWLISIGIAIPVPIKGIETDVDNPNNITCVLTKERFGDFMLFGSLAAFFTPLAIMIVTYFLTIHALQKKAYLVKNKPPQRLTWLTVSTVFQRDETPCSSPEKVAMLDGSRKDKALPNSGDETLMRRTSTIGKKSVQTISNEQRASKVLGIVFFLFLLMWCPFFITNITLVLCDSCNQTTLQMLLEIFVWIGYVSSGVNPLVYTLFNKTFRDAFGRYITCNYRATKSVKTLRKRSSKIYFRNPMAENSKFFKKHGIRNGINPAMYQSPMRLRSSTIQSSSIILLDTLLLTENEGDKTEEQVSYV

[5] = target: T4, 5-hydroxytryptamine receptor 5A (Homo sapiens, UniProt P47898); assay: Binding affinities towards 5-hydroxytryptamine 5A receptor
T4 sequence (P47898 whole entry): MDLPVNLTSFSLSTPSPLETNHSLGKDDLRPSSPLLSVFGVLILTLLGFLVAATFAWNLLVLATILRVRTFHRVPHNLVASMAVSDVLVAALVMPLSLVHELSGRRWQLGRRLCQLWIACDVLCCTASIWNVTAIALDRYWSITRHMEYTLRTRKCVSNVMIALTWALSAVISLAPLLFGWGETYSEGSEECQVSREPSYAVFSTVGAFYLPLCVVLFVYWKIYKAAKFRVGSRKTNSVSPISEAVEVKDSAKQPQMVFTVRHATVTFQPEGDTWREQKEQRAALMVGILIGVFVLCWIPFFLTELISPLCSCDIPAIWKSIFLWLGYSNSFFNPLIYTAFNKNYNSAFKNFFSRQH

[6] = target: T5, 5-hydroxytryptamine receptor 6 (Homo sapiens, UniProt P50406); assay: Binding affinities towards 5-hydroxytryptamine 6 receptor
T5 sequence (P50406 whole entry): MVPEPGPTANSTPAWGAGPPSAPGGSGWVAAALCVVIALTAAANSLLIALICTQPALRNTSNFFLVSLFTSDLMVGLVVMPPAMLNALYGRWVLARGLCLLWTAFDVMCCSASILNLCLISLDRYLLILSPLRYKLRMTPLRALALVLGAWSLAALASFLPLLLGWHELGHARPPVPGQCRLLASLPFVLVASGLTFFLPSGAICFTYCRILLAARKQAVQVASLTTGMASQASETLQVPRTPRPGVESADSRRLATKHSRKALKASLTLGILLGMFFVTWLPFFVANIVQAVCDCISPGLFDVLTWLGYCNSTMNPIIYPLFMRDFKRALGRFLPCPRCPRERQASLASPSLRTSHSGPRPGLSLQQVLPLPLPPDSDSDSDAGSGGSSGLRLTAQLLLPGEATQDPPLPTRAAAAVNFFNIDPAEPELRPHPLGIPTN
Outline: (§2)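 Screening-panel competition binding. Each Ki was replicated 2–3 times and is reported as mean ± SEM from nonlinear fitting. Receptor source and radioligand are not given beyond an online protocol.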

D(1A) dopamine receptor [7] = target: T6, D(1A) dopamine receptor (Mus musculus, UniProt Q61616); assay: Binding affinity towards Dopamine receptor D1; outline: as §1
T6 sequence (Q61616 whole entry): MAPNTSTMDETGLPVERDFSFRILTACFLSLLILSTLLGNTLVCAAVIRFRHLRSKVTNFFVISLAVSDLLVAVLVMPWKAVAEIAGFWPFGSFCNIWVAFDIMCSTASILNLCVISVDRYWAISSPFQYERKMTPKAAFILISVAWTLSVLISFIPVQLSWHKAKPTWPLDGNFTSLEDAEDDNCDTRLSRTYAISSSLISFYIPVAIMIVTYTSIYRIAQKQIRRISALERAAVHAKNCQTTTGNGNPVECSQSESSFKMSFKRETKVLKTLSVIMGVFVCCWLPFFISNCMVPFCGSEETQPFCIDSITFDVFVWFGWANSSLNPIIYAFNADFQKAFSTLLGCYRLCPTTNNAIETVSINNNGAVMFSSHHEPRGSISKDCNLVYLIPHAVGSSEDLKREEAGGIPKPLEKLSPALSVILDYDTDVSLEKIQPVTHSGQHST

D(2) dopamine receptor [8] = target: T7, D(2) dopamine receptor (Homo sapiens, UniProt P14416); assay: Binding affinity towards Dopamine receptor D2
T7 sequence (P14416 whole entry): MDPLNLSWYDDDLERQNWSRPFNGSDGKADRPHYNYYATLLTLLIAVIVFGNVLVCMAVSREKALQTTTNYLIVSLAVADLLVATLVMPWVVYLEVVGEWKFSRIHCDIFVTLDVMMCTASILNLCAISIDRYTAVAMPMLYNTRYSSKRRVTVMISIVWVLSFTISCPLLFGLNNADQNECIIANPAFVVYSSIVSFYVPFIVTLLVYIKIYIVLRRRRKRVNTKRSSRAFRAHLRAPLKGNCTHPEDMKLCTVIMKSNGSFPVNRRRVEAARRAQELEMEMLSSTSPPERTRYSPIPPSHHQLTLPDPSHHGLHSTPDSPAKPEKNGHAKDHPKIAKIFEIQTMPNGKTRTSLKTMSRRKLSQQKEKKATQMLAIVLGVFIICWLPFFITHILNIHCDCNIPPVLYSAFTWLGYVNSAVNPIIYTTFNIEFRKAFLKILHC

Histamine H1 receptor [9] = target: T8, Histamine H1 receptor (Homo sapiens, UniProt P35367); assay: Binding affinity towards Histamine H1 receptor; outline: as §2
T8 sequence (P35367 whole entry): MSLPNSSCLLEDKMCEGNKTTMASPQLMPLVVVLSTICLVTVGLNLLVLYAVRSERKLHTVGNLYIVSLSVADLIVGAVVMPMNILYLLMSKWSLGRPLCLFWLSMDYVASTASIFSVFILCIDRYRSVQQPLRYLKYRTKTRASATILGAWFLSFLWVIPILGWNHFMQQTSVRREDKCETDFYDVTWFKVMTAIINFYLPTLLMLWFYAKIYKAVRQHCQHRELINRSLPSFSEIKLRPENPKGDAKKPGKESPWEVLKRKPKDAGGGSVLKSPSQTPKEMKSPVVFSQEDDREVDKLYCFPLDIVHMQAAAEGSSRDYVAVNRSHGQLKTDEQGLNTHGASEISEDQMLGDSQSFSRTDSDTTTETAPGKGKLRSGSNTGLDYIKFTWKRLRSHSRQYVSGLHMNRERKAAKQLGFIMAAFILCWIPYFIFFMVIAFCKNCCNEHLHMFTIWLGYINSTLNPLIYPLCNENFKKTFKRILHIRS

Rattus norvegicus [10] = assay: Compound was evaluated for the percentage of rats disrupted following a dose of 0.01 mg/kg and 0.025 uM/kg; format: functional
Outline: (§3)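 LSD-trained rats (0.08 mg/kg ip vs saline, two-lever, FR50) were given the test drug ip 30 min before extinction sessions, with ≥8 rats per dose. A session was scored as disrupted if 50 presses on one lever were not completed within 5 min. The value is the percentage of rats disrupted at each dose.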

Rattus norvegicus [11] = assay: Compound was evaluated for the percentage of rats disrupted following a dose of 0.02 mg/kg and 0.049 uM/kg; format: functional; outline: as §3
Rattus norvegicus [12] = assay: Compound was evaluated for the percentage of rats selecting the drug lever (SDL) following a dose of 0.01 mg/kg and 0.025 uM/kg; format: functional
Rattus norvegicus [13] = assay: Compound was evaluated for the percentage of rats selecting the drug lever (SDL) following a dose of 0.02 mg/kg and 0.049 uM/kg; format: functional
Rattus norvegicus [14] = assay: Compound was evaluated for the percentage of rats selecting the drug lever (SDL) following a dose of 0.04 mg/kg and 0.097 uM/kg; format: functional
Rattus norvegicus [15] = assay: Compound was evaluated for effective dose measured in mg/kg following a dose of 0.04 mg/kg and 0.097 uM/kg (95%CI); range 0.007-0.016; format: functional
Rattus norvegicus [16] = assay: Compound was evaluated for the percentage of rats selecting the drug lever (SDL) following a dose of 0.08 mg/kg and 0.194 uM/kg; format: functional
Rattus norvegicus [17] = assay: Compound was evaluated for effective dose measured in mg/kg following a dose of 0.02 mg/kg and 0.049 uM/kg (95%CI); format: functional
[18] = target: T2, 5-hydroxytryptamine receptor 1D; assay: Binding affinity towards 5-hydroxytryptamine 1D receptor alpha using [3H]8-OH-DPAT as radioligand
D(1A) dopamine receptor [19] = target: T6, D(1A) dopamine receptor; assay: Binding affinities towards Dopamine receptor D1; outline: as §1
D(4) dopamine receptor = target: T9, D(4) dopamine receptor (Homo sapiens, UniProt P21917); assay: Binding affinity towards Dopamine receptor D4; outline: as §2
T9 sequence (P21917 whole entry): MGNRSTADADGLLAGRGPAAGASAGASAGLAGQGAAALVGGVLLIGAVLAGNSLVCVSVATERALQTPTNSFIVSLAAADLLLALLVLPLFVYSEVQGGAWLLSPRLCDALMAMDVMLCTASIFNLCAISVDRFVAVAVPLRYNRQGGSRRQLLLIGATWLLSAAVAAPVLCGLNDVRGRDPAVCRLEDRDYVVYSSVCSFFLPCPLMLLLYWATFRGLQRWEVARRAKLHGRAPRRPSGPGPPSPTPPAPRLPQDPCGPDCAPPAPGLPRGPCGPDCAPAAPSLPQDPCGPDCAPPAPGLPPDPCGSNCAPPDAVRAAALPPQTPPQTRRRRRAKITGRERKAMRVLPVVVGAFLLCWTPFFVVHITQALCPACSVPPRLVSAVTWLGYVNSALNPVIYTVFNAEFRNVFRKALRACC

D(3) dopamine receptor = D(3) dopamine receptor (Homo sapiens, UniProt P35462); assay: Binding affinity towards Dopamine receptor D3
Sequence of D(3) dopamine receptor (P35462 whole entry): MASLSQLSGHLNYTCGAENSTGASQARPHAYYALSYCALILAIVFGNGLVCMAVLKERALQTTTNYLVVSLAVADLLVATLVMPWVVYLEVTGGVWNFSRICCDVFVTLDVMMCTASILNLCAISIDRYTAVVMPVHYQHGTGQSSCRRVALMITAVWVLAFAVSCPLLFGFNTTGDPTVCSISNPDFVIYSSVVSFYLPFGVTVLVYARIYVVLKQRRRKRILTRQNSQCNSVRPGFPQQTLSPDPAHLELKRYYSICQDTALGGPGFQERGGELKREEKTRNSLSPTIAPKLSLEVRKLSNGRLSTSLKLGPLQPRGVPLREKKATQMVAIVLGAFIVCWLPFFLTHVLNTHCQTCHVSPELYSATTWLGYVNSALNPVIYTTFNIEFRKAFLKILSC

D(1B) dopamine receptor = D(1B) dopamine receptor (Homo sapiens, UniProt P21918); assay: Binding affinity towards Dopamine receptor D5; outline: as §2
Sequence of D(1B) dopamine receptor (P21918 whole entry): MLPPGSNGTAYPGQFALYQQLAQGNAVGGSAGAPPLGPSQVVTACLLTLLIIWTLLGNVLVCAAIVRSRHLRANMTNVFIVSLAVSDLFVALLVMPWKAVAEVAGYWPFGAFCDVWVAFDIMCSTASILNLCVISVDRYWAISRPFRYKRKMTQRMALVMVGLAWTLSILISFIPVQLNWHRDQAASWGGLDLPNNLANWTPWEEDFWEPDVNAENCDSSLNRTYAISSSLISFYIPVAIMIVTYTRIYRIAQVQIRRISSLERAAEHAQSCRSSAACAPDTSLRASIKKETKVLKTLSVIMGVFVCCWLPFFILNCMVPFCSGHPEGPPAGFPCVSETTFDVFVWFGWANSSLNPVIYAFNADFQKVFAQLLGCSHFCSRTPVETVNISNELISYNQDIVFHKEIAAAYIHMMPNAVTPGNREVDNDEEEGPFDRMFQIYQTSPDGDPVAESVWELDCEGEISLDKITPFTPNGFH

Rattus norvegicus [20] = assay: Percentage of rats disrupted after 0.01 mg/kg, 0.023 uM/kg dose; format: functional; outline: as §3
Rattus norvegicus [21] = assay: Percentage of rats disrupted after 0.02 mg/kg, 0.046 uM/kg dose; format: functional; outline: as §3
Rattus norvegicus [22] = assay: Percentage of rats disrupted after 0.04 mg/kg, 0.093 uM/kg dose; format: functional; outline: as §3
Rattus norvegicus [23] = assay: Percentage of rats disrupted after 0.08 mg/kg, 0.186 uM/kg dose (95%CI); format: functional; outline: as §3
Rattus norvegicus [24] = assay: Effective dose in rats as nmol/kg after 0.04 mg/kg, 0.093 uM/kg dose (95%CI); format: functional
Rattus norvegicus [25] = assay: Percentage of rats selecting drug lever (SDL) after 0.08 mg/kg, 0.186 uM/kg dose; format: functional
Rattus norvegicus [26] = assay: Percentage of rats selecting drug lever (SDL) after 0.04 mg/kg, 0.093 uM/kg dose; format: functional
Rattus norvegicus [27] = assay: Percentage of rats selecting the drug lever (SDL) after 0.01 mg/kg, 0.023 uM/kg dose; format: functional
Rattus norvegicus [28] = assay: Percentage of rats selecting the drug lever (SDL) after 0.02 mg/kg, 0.046 uM/kg dose; format: functional
Rattus norvegicus [29] = assay: Effective dose as nmol/kg after 0.02 mg/kg, 0.046 uM/kg dose (95%CI); format: functional
[30] = target: T1, 5-hydroxytryptamine receptor 1A; assay: Binding affinity against 5-hydroxytryptamine 1A receptor using [3H]8-OH-DPAT as radioligand
Outline: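 Competition binding at human 5-HT1A stably expressed in CHO cells (maintained in MEM, 10% dialyzed FBS, hygromycin B; serum-free 5 h before harvest, pellets stored –80 °C). 0.80 nM [3H]8-OH-DPAT, buffer 50 mM Tris/0.5 mM EDTA/10 mM MgCl2 pH 7.4, 60 min at 25 °C, filtration.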

[31] = target: T2, 5-hydroxytryptamine receptor 1D; assay: Binding affinities against 5-hydroxytryptamine 1D receptor alpha; outline: as §1
[32] = target: T3, 5-hydroxytryptamine receptor 2B; assay: Binding affinities against 5-hydroxytryptamine 2B receptor; outline: as §1
[33] = target: T5, 5-hydroxytryptamine receptor 6; assay: Binding affinities against 5-hydroxytryptamine 6 receptor; outline: as §1
D(1A) dopamine receptor [34] = target: T6, D(1A) dopamine receptor; assay: Binding affinity against Dopamine receptor D1; outline: as §1
D(2) dopamine receptor [35] = target: T7, D(2) dopamine receptor; assay: Binding affinity against Dopamine receptor D2; outline: as §1
Histamine H1 receptor [36] = target: T8, Histamine H1 receptor; assay: Binding affinity against Histamine H1 receptor; outline: as §1
Rattus norvegicus [37] = assay: Compound was evaluated for the percentage of rats selecting the drug lever (SDL) following a dose of 0.16 mg/kg and 0.388 uM/kg; format: functional
Outline: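 Test drug was given ip 30 min before sessions run under extinction, with ≥8 rats per dose. The first lever reaching 50 presses scored as selected. No completion within 5 min counted as disruption.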

Rattus norvegicus [38] = assay: Compound was evaluated for effective dose measured in mg/kg following a dose of 0.04 mg/kg and 0.097 uM/kg (95%CI); format: functional
Rattus norvegicus [39] = assay: Compound was evaluated for effective dose measured in mg/kg following a dose of 0.08 mg/kg and 0.194 uM/kg (95%CI); range 0.030-0.075; format: functional
[40] = target: 5-hydroxytryptamine receptor 7 (Homo sapiens, UniProt P34969); assay: Binding affinities against 5-hydroxytryptamine 7 receptor
Sequence of 5-hydroxytryptamine receptor 7 (P34969 whole entry): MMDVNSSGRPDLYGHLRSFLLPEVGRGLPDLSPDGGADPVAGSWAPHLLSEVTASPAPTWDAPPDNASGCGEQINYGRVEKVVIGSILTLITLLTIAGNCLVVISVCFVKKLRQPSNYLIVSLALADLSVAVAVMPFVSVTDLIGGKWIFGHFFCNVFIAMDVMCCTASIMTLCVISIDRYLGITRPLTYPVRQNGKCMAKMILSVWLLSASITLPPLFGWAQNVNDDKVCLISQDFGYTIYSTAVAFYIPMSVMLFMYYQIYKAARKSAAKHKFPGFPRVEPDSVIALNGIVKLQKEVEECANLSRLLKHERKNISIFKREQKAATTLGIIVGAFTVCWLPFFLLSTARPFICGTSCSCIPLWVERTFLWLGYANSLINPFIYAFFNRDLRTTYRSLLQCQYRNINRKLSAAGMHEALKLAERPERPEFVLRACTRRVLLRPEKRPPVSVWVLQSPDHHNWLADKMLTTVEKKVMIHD

[41] = target: T4, 5-hydroxytryptamine receptor 5A; assay: Binding affinities against 5-hydroxytryptamine 5A receptor; outline: as §1
Rattus norvegicus [42] = assay: Compound was evaluated for effective dose measured in mg/kg following a dose of 0.04 mg/kg and 0.097 uM/kg (95%CI); range 0.027-0.11; format: functional
Rattus norvegicus [43] = assay: Compound was evaluated for effective dose measured in nmol/kg following a dose of 0.04 mg/kg and 0.097 uM/kg (95%CI); format: functional

## C[C@H]1C[C@H](C)N1C(=O)[C@@H]1C=C2c3cccc4[nH]cc(c34)CC2N(C)C1 (some centres not stated)
[1]
  Ki: 0.45 nM
[2]
  Ki: 280 nM
[3]
  Ki: 2.4 nM
[4]
  Ki: 27 nM
[5]
  Ki: 27 nM
[6]
  Ki: 15 nM
D(1A) dopamine receptor [7]
  Ki: 290 nM
D(2) dopamine receptor [8]
  Ki: 110 nM
Histamine H1 receptor [9]
  Ki: 2500 nM
Rattus norvegicus [10]
  D: 6%
Rattus norvegicus [11]
  ED50: 0.025 µmol/kg
Rattus norvegicus [12]
  D: 7%
Rattus norvegicus [13]
  D: 0%
Rattus norvegicus [14]
  SDL: 67% and 90%
Rattus norvegicus [15]
  SDL: 100%
Rattus norvegicus [16]
  SDL: 50%
Rattus norvegicus [17]
  D: 0%
  ED50: 0.01 mg/kg

## CCN(CC)C(=O)[C@@H]1C=C2c3cccc4[nH]cc(c34)C[C@H]2N(C)C1 [LYSERGIDE]
[2]
  Ki: 93 nM
[18]
  Ki: 3.9 nM
D(1A) dopamine receptor [19]
  Ki: 180 nM
D(2) dopamine receptor [8]
  Ki: 120 nM
D(4) dopamine receptor
  Ki: 56 nM
D(3) dopamine receptor
  Ki: 27 nM
D(1B) dopamine receptor
  Ki: 340 nM
Rattus norvegicus [20]
  D: 0%
Rattus norvegicus [21]
  D: 0%
Rattus norvegicus [22]
  D: 0%
Rattus norvegicus [23]
  D: 0%
Rattus norvegicus [24]
  ED50: 0.032 µmol/kg
Rattus norvegicus [25]
  SDL: 100%
Rattus norvegicus [26]
  SDL: 75%
Rattus norvegicus [27]
  SDL: 17%
Rattus norvegicus [28]
  SDL: 58%
Rattus norvegicus [29]
  ED50: 0.045 µmol/kg

## C[C@@H]1C[C@H](C)N1C(=O)[C@@H]1C=C2c3cccc4[nH]cc(c34)CC2N(C)C1 (some centres not stated)
[30]
  Ki: 1.1 nM
[2]
  Ki: 200 nM
[31]
  Ki: 3.7 nM
[32]
  Ki: 44 nM
[33]
  Ki: 13 nM
D(1A) dopamine receptor [34]
  Ki: 230 nM
D(2) dopamine receptor [35]
  Ki: 60 nM
Histamine H1 receptor [36]
  Ki: 500 nM
Rattus norvegicus [11]
  D: 12%
Rattus norvegicus [13]
  D: 0%
Rattus norvegicus [14]
  D: 0%
  SDL: 33%
Rattus norvegicus [37]
  ED50: 0.03 mg/kg
Rattus norvegicus [38]
  D: 20%
  SDL: 70%
Rattus norvegicus [39]
  ED50: 0.047 mg/kg
[40]
  Ki: 12 nM
[41]
  Ki: 16 nM

## C[C@@H]1C[C@@H](C)N1C(=O)[C@@H]1C=C2c3cccc4[nH]cc(c34)CC2N(C)C1 (some centres not stated)
[1]
  Ki: 6.8 nM
[2]
  Ki: 140 nM
[3]
  Ki: 2 nM
[4]
  Ki: 310 nM
[5]
  Ki: 13 nM
[6]
  Ki: 61 nM
D(1A) dopamine receptor [7]
  Ki: 340 nM
D(2) dopamine receptor [8]
  Ki: 330 nM
Histamine H1 receptor [9]
  Ki: 1400 nM
Rattus norvegicus [11]
  D: 0%
Rattus norvegicus [13]
  D: 0%
Rattus norvegicus [14]
  D: 10%
Rattus norvegicus [42]
  SDL: 80%
Rattus norvegicus [16]
  ED50: 0.027 mg/kg
Rattus norvegicus [16]; 0.08 mg/kg
  SDL: 25% and 56%
Rattus norvegicus [37]
  SDL: 40%
Rattus norvegicus [38]
  D: 17%
  ED50: 0.055 mg/kg
Rattus norvegicus [43]
  ED50: 0.066 µmol/kg
